HUVEC inhibit = inhibitors of HUVEC proliferation, primary screen, cell-based, 384-well; CellTiter-Glo luminescence, 72 h; hits give low values; viability, % at 10 µM (by protocol); 1.1% of 86,000 active; AID 648, 2007;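 active means viability at or below 30%; inactive means viability above 30%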;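 further: 100% = median luminescence of DMSO-only cell control wells on each plate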
HCT116 bCat-KO = primary screen for growth suppressors in beta-catenin knockout HCT116 cells (colon tumor, human); HCT116 beta-catenin knockout viability, CellTiter-Glo, 60 h; hits give low values; AID 818, 2007; 1.5% of 140,000 active; viability, % at 10 µM;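 active means viability at or under a set limit, the compound median less 4 SD, cut at about 6% in these data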;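 further: 0% = Hyamine 1622 control at 20 µM and 100% = untreated cell control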
Lung fibro prol = antiproliferative effect on LL 47 fibroblasts – human, LL 47 cells, CellTiter-Glo luminescence, primary screen. LL 47 human lung fibroblast viability, ATP luminescence; hits give low values. viability, % at 10 µM. 1.1% of 85,000 active. AID 719, 2007;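 active means viability at or below 50% in the single dose screen; inactive means viability above 50%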;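 further: compound exposure lasted 72 h before the ATP readout; 100% = median luminescence of untreated cell-only wells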
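Test system: LL 47 human lung fibroblasts; Quantity: 1,150 cells/well; Buffer or medium: IMEM plus 15% FBS; Dosing: tenfold compound dosing solution, DMSO at 0.1%; Timing: overnight cell rest, 72 h compound treatment at 37 °C; Detection: ATP-based CellTiter-Glo luminescent readout; Read-out basis: viability percentage against median untreated-cell control; Controls: cell-only wells, no compound.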
Cav3 T inh = Cav3.2 calcium influx blockers – cell-based, Fluo-4 calcium fluorescence, FDSS, MLSMR library, primary screen; Cav3.2-expressing cells; hits give low values; Voltage-dependent T-type calcium channel subunit alpha-1H (Homo sapiens), O95180; 4% of 100,000 active; B-score at 10 µM;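 active means single-dose well whose peak fluorescence ratio is a statistical outlier from its plate by either plate-standardised score or position-corrected B-score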
H69AR growth 86K = proliferation blockers of H69AR lung cancer cells, primary screen, cell-based, human, 86K library; H69AR lung tumor viability, ATP luminescence, 72 h; hits give low values; viability, % at 10 µM; 6% of 85,000 active; AID 598, 2007;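 active means viability at or below 40%; inactive means viability above 40%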;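 further: multidrug resistant small cell line overexpressing MRP-1 efflux transporter; 100% = mean luminescence of untreated control wells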
HCT116 PTEN-null = growth suppression of PTEN-null HCT116, primary screen, cell-based, CellTiter-Glo; HCT116 PTEN-null viability, 60 h; hits give low values; viability, % at 10 µM; 1.2% of 140,000 active; AID 827, 2007;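 active means viability at or below a set limit, 4 SD under the median of all tested compounds, cut at about 3.7% in these data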;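 further: PTEN knockout HCT116 line with beta catenin targeted HCT116 as companion control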
Active calls of the source: *. Rows were chosen to be rich in hits. Some 7.1% of all compounds tested hit in one or more screens of this group.

Screening O=C(Nc1nnc(-c2ccc3c(c2)CCCC3)o1)c1ccccc1Cl returned HUVEC inhibit 23*, HCT116 bCat-KO 27, Lung fibro prol 72, H69AR growth 86K 23* and HCT116 PTEN-null 28.
Screening CCCCCCN1C(=O)C(O)=C(C(C)=O)C1c1ccc(Cl)cc1 (centres undefined) returned HUVEC inhibit 89, HCT116 bCat-KO 103, Lung fibro prol 97, Cav3 T inh -7.8*, H69AR growth 86K 102 and HCT116 PTEN-null 84.
`O=C1CCn2nc(-c3ccc(Cl)cc3)cc2N1` gave HUVEC inhibit 17*, HCT116 bCat-KO 85, Lung fibro prol 104, Cav3 T inh 0.083, H69AR growth 86K 95 and HCT116 PTEN-null 84.
For CCOc1ccc2nc(-c3ccccc3)[nH]c2c1 the results were HUVEC inhibit 58, HCT116 bCat-KO 12, Lung fibro prol 54, Cav3 T inh 0.13, H69AR growth 86K 24* and HCT116 PTEN-null 16.
Screening COc1ccc(CN(C(=O)CSc2nnc(-c3ccccc3F)o2)c2ccc(F)cc2)cc1 returned HUVEC inhibit 92, HCT116 bCat-KO 92, Lung fibro prol 93, Cav3 T inh -4.8*, H69AR growth 86K 77 and HCT116 PTEN-null 100.
For CCc1ccc(NC(=O)C(C)Oc2nnc(-c3cccs3)c(-c3cccs3)n2)cc1 (centres undefined) the results were HUVEC inhibit 92, HCT116 bCat-KO 96, Lung fibro prol 101, Cav3 T inh -4.4*, H69AR growth 86K 53 and HCT116 PTEN-null 88.
COC(=O)c1ccc(-c2ccc(Cl)cc2)nc1C was read as HCT116 bCat-KO 97 and HCT116 PTEN-null 97.
Screening CCOC(=O)n1n[n+]([O-])c2ccccc21 returned HCT116 bCat-KO 86 and HCT116 PTEN-null 79.
CCOC(=O)N1CCN(C(=O)c2ccc3nc(N4CCCCC4)sc3c2)CC1 was read as HUVEC inhibit 99, HCT116 bCat-KO 92, Lung fibro prol 107, Cav3 T inh -4.8, H69AR growth 86K 89 and HCT116 PTEN-null 110.
`CSc1nsc(SC)c1C(=O)N1CCN(S(=O)(=O)c2ccc(C)cc2)C1C(C)C` (centres undefined) gave HUVEC inhibit 90, HCT116 bCat-KO 66, Lung fibro prol 97, Cav3 T inh -5.1*, H69AR growth 86K 85 and HCT116 PTEN-null 65.
Screening O=C(c1cc(-c2cccc(O)c2)on1)N1CCN(C(c2ccccc2)c2ccccc2)CC1 returned HUVEC inhibit 80, HCT116 bCat-KO 43, Lung fibro prol 84, Cav3 T inh -0.26, H69AR growth 86K 5.2* and HCT116 PTEN-null 41.
Screening COc1ccc(Cl)cc1NC(=O)NC1CCCCC1 returned HUVEC inhibit 88, HCT116 bCat-KO 83, Lung fibro prol 100, Cav3 T inh -1, H69AR growth 86K 80 and HCT116 PTEN-null 69.
`Cc1ccc(Cl)cc1NC(=O)c1ccccc1OCC(=O)Nc1ccc(Cl)cc1` gave HCT116 bCat-KO 27 and HCT116 PTEN-null 2.9*.
For O=C(CSC1=NCCS1)Nc1ccc(S(=O)(=O)N2CCCCCC2)cc1 the results were HUVEC inhibit 85, HCT116 bCat-KO 45, Lung fibro prol 99, Cav3 T inh -4.4* and HCT116 PTEN-null 81.
Screening CCCCC(=O)NC(c1cccc([N+](=O)[O-])c1)c1c(OC(C)=O)ccc2ccccc12 (centres undefined) returned HUVEC inhibit 80, HCT116 bCat-KO 61, Lung fibro prol 89, Cav3 T inh -7.7*, H69AR growth 86K 4.6* and HCT116 PTEN-null 56.
For Cc1cc2nc(-c3ccc(SCC(=O)N4CCN(C(=O)c5ccco5)CC4)nc3)[nH]c2cc1C the results were HUVEC inhibit 30, HCT116 bCat-KO 12, Lung fibro prol 72, Cav3 T inh -1.5, H69AR growth 86K 12* and HCT116 PTEN-null 10.
Screening CCOCC(=O)N1CCN(c2ccc([N+](=O)[O-])cc2)CC1 returned HCT116 bCat-KO 89 and HCT116 PTEN-null 98.
